Measured values reported in ChEMBL document CHEMBL1147738, “Potent and selective mitogen-activated protein kinase kinase (MEK) 1,2 inhibitors. 1. 4-(4-bromo-2-fluorophenylamino)-1- methylpyridin-2(1H)-ones” (J Med Chem, 2006).
pIC50: −log10 of the molar value.

How the values were obtained:
Malme-3M [1] = assay: Inhibition of basal ERK phosphorylation in Malme-3M cells; assay type: functional, Homo sapiens
[2] = target: Mitogen-activated protein kinase 11 (Homo sapiens) (UniProt Q15759); assay: Inhibition of SAPK2b/p38--beta-2 at 10 uM
How it was run: (§1)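 Kinase panel run at Upstate (Dundee). Each compound was tested at 10 µM against each enzyme and reported as % inhibition.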

[3] = target: Dual specificity mitogen-activated protein kinase kinase 1 (Homo sapiens, UniProt Q02750); assay: Inhibitory activity against MEK1
Malme-3M [4] = assay: Inhibition of cellular viability of Malme-3M cells; assay type: functional, Homo sapiens
[5] = target: T1, MAP kinase-activated protein kinase 5 (Homo sapiens) (UniProt Q8IW41); assay: Inhibition of PRAK at 10 uM; how it was run: as §1
T1 sequence (whole entry): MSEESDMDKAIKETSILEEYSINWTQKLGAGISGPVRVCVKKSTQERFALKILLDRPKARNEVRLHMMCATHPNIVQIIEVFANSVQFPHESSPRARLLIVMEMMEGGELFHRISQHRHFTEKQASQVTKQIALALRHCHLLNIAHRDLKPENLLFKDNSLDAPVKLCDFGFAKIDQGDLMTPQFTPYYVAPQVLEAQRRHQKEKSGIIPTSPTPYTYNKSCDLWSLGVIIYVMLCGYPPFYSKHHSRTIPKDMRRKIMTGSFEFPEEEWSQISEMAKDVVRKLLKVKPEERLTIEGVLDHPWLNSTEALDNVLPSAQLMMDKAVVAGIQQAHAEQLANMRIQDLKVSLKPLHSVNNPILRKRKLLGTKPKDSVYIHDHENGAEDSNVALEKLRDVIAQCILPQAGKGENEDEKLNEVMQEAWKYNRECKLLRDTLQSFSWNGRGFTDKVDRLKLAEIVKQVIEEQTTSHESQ

[6] = Half life in rat at 10 mg/kg, po; assay type: ADME, organism-based; design: dose 10 mg/kg, route oral; conditions: Sprague-Dawley, in vivo
How it was run: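 Male Sprague Dawley rats (6-10 weeks) were given 10 mg/kg by oral gavage (2 mg/mL in 1% CMC/0.5% Tween 80, 5 mL/kg). Tail-vein EDTA blood was drawn at 15 and 30 min and 1, 2, 4, 8, 12, 24, 48, 72 h. Plasma was quantified by LC/MS/MS after methanol precipitation. Parameters came from non-compartmental analysis.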

[7] = target: RAC-alpha serine/threonine-protein kinase (Homo sapiens) (UniProt P31749); assay: Inhibition of PKBa at 10 uM; how it was run: as §1
HT-29 = assay: Inhibition of ERK phosphorylation in HT29 tumor bearing NCr-nu/nu mice after 4 hrs at 10 mg/kg, po; assay type: functional; conditions: Mus musculus, HT-29, 4 h
[8] = Clearance in rat; assay type: ADME, organism-based; conditions: Sprague-Dawley, in vivo
How it was run: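 Male Sprague Dawley rats (6-10 weeks) received IV 1 mg/kg (10% DMSO/90% saline) and PO 10 mg/kg (1% CMC/0.5% Tween 80). Serial tail-vein plasma was taken up to 24 h (IV) or 72 h (PO) and analysed by LC/MS/MS (9 ng/mL to 20 µg/mL). Parameters were calculated non-compartmentally.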

Chain of Mitogen-activated protein kinase 11 (Homo sapiens) (Q15759 whole entry): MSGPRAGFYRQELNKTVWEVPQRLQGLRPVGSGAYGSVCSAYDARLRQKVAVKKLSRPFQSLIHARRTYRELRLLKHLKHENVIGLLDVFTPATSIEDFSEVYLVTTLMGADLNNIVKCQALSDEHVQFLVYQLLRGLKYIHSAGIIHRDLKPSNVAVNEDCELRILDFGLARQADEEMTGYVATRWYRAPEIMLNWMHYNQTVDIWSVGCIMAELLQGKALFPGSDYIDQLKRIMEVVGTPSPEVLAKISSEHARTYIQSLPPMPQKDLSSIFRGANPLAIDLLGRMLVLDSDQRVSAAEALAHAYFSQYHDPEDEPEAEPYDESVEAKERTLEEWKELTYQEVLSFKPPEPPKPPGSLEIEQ
Chain of RAC-alpha serine/threonine-protein kinase (Homo sapiens) (P31749 whole entry): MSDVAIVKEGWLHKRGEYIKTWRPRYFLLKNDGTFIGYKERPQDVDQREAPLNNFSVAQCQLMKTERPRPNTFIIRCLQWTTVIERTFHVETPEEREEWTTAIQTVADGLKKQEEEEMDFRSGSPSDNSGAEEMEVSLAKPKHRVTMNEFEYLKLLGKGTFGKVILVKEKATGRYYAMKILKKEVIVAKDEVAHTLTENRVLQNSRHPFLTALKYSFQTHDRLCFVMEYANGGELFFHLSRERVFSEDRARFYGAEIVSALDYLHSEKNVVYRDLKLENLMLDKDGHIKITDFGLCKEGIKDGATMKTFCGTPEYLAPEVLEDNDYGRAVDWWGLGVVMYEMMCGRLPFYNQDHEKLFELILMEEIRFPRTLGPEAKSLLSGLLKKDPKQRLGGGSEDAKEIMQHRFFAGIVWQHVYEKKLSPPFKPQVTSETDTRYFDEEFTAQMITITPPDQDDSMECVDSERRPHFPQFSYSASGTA
Chain of Dual specificity mitogen-activated protein kinase kinase 1 (Q02750 whole entry): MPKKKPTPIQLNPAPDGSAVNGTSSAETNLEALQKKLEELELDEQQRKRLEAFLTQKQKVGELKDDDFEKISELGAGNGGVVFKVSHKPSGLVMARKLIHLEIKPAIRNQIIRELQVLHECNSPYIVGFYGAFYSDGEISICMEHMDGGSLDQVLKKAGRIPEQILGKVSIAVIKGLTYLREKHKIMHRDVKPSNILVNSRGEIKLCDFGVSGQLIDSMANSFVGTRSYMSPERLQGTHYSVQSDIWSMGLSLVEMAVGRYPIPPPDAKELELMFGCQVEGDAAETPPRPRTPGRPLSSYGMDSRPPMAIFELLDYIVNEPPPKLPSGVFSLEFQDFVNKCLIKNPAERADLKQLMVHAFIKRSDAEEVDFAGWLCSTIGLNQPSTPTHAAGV

Row | inhibition [2] [%] | pIC50 [3] | inhibition [5] [%] | half-life [6] [h] | inhibition [7] [%] | clearance [8] [mL/min/kg] | SMILES | Activity (Malme-3M [1]) [nM] | Activity (Malme-3M [4]) [nM] | inhibition in vivo at 10 mg/kg (HT-29) [%]
1 | 5 | 6.98 | 9 | 4.7 | 12 | 1.5 | CONC(=O)c1cn(C)c(=O)c(C)c1Nc1ccc(Br)cc1F | 39 | 265 | > 80
2 | 13 |  | 18 | 4.7 | 6 | 1.9 | CCONC(=O)c1cn(C)c(=O)c(C)c1Nc1ccc(Br)cc1F | 10.6 | 118 | > 80
3 | 16 | 7.74 | 16 | 3 | -4 | 8 | Cc1c(Nc2ccc(Br)cc2F)c(C(=O)NOCCO)cn(C)c1=O | 2 | 11 | > 80
